# Screening results deposited in PubChem BioAssay by several laboratories.
# Most compounds without a hit are left out; they make up all but 2.3% or so of the library.
# HNF4A DNA FP – change in binding of human HNF4A to DNA, primary screen, biochemical, fluorescence polarization, FITC-DNA; Hepatocyte nuclear factor 4-alpha (Homo sapiens), P41235; 1 h; activity change, % at 10 µM; 360,000 tested, 0.3% active; AID 1224865, 2016; in the data active means activity change above about 30%, passing the limit was not always enough
# Target sequence (P41235 whole entry, looked up): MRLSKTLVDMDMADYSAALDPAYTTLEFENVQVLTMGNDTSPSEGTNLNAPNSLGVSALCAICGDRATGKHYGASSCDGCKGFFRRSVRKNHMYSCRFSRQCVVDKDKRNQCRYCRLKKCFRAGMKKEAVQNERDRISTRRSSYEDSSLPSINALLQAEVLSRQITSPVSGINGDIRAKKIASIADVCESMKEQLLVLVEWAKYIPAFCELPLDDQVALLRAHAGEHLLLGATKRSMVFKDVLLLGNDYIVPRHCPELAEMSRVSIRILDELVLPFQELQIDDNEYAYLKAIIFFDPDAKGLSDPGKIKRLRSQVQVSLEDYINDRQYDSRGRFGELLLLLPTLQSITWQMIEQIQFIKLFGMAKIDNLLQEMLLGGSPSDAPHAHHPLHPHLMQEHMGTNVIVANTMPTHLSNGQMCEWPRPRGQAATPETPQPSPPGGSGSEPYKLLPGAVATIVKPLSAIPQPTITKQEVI
# CSN inh – inhibitors of CSN-mediated cullin deneddylation, primary screen, biochemical, fluorescence polarization, uHTS; COP9 signalosome complex subunit 5 (Homo sapiens), Q92905; Purified CSN, SCF-Nedd8-OG deneddylation; inhibition, % at 12.5 µM; 360,000 tested, 0.38% active; AID 651999, 2013;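 active means pattern-corrected inhibition above about 35%, with an unprinted fluorescence ratio check between 0.5 and 1.5, limit read from the data, passing the limit was not always enough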;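 further: 0% = enzyme with substrate and 100% = substrate without enzyme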
#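 Assay system: HEK293T-derived human Csn5 enzyme; quantity: 0.24 nM enzyme; medium: Tris/NaCl/DTT buffer, pH 7.5; also added: substrate SCFSkp2-Nedd8OG, 10 nM; doses: 12.5 µM compound; schedule: 90 min reaction at room temperature; signal: FP; read-out: % inhibition of substrate cleavage by Csn5; benchmarks: substrate-only high control, full reaction low control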
# CRFBP-R2 agonist – agonists of CRF-BP/CRF-R2 complex, primary screen, cell-based, HEK293, calcium dye fluorescence, uHTS; CRF-binding protein / CRF receptor 2 complex (human); calcium dye fluorescence (FLIPR); percent of saturating CRF peptide response; activation, % at 13.2 µM; 350,000 tested, 0.46% active; AID 588473, 2011;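 active means activation of at least 50%, plus an integration ratio under a set limit after plate pattern correction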;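 further: plate controls were neutral control wells without compound for no effect and CRF at EC100 for full effect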
# CRFBP-R2 block – antagonists of CRF-BP/CRF-R2 complex, primary screen, cell-based, HEK293, calcium dye fluorescence, uHTS | CRF-induced calcium fluorescence | inhibition, % at 11.8 µM | 350,000 tested, 0.59% active | AID 588475, 2011;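 active means inhibition of the ligand-induced calcium signal above about 50% at the single tested concentration, limit read from the data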
# Rpn11 block – Rpn11 (PSMD14) deubiquitinase inhibitors, primary screen, biochemical, fluorescence polarization, uHTS; 26S proteasome non-ATPase regulatory subunit 14 (Homo sapiens), O00487; human 26S proteasome, Ub4-pepOG fluorescence polarization; 20S core pre-blocked with epoxomicin; calls only at 20 µM; 360,000 tested, 0.59% active; AID 588493, 2011;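 active means inhibition at 20 µM, scaled to each plate's controls, above about 33%, limit read from the data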
# TPT1 inhibitor – Candida albicans TPT1 enzyme inhibitors, primary screen, biochemical, fluorescence polarization. recombinant caTPT1, FP RNA substrate dephosphorylation. inhibition, % at 5 µM. 300,000 tested, 0.81% active. AID 1962, 2009;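 active means inhibition above the mean of all tested compounds plus 3 SD, set per screening campaign, cut at about 24% in these data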;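 further: plate controls were DMSO alone for no effect and ferristatin control at 100 nM for full effect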
# * hit, by the source's call; i = inactive; x = not tested or not shown; + = active, no number; ! = a repeat was not active.
SMILES,HNF4A DNA FP,CSN inh,CRFBP-R2 agonist,CRFBP-R2 block,Rpn11 block,TPT1 inhibitor
O=C(CSc1nnc(-c2ccco2)o1)c1ccc[nH]1,-3,38*,-1,0,i,6
CC(Sc1nnc(-c2ccco2)o1)C(=O)Nc1ccc(OC(F)F)cc1 (stereo unspecified),3,3,-1,-3,i,x
C=CCSc1nc(-c2ccc3c(c2)OCO3)cc(C(F)(F)F)c1C#N,-2,6,4,-1,i,-1
CCc1ccc(CNC(=O)CC2C(=O)NCCN2Cc2ccccc2F)nc1 (stereo unspecified),0,3,0,6,i,-3
COc1ccc(-n2cccc2/C=C2\C(=N)N3N=C(c4ccco4)SC3=NC2=O)cc1,-63,75,-1,52*,x,8
O=C(Nc1ccc(F)c(Cl)c1)C1Cc2c(-c3ccc(Cl)cc3)ccnc2O1 (stereo unspecified),3,-2,x,x,i,x
COc1ccc(OC)c(NC(=O)c2nc(S(=O)(=O)Cc3ccccc3)ncc2Cl)c1,2,1,-1,62*,i,-2
COC(=O)c1ccccc1NC(=O)CSc1nnc(C(CO)NC(=O)c2ccccc2Cl)n1C (stereo unspecified),37*,-6,8,-26,i,4
CSc1nc(N2CCOCC2)cc(N2CCOCC2)n1,2,-1,-2,-18,i,-1
Cc1onc(-c2ccccc2)c1CNC(=O)CN1C(=O)c2ccccc2C1=O,-1,2,1,109*,i,2
CC(=O)c1cc(F)c(N2CCCC2)cc1C,2,2,-2,-24,i,-2
CC(C)(C)c1ccc(C(=O)N2CCC(=O)N(C(CO)Cc3ccccc3)CC2)cc1 (stereo unspecified),-3,-6,51*,-7,i,-4
COc1ccc2nc3ccccc3nc2c1NC(=O)c1ccc(Cl)cc1Cl,-83,-92,178*,-150,i,-30
Cc1c(OCC(=O)NCCN2CCOCC2)ccc2c3c(c(=O)oc12)CCC3,0,5,-2,115*,i,-1
COc1ccccc1C/C(N)=N/OC(=O)COc1ccc(C)cc1C,-6,-1,-2,54*,i,-5
CCN(CC(=O)Nc1ccccc1C(F)(F)F)C(=O)CCc1nc2sc3c(c2c(=O)[nH]1)CCCC3,1,13,1,-14,i,8
Cc1cc(C(=O)Nc2c(F)cc(F)cc2Br)cs1,1,0,0,0,i,-3
C/C(=N\NC(=O)c1cccc(S(=O)(=O)N2CCCC2)c1)c1ccccc1F,0,3,0,-8,i,-4
COc1cccc(CC(=O)Nc2ncc(C)s2)c1,0,-5,0,-9,i,2
CCOc1cc(C)ccc1OCc1nnc(SCC(=O)c2cccc([N+](=O)[O-])c2)n1C,3,1,-1,56*,i,4
CSc1ccc(CN(C)C(C)C(=O)NCC2CCCCC2)cc1 (stereo unspecified),2,3,-1,3,i,2
CCOc1ccccc1N(CC(=O)N1CCOCC1)S(=O)(=O)c1ccccc1,0,-2,291*,-127,i,-2
CCOC(=O)C1=CCN(S(=O)(=O)c2ccccc2)C1c1ccccc1 (stereo unspecified),-1,121*,x,x,i,x
CCOC(=O)c1ccc(N=c2sc(C(=O)OC)cc(=O)n2CCCN2CCOCC2)cc1,-2,3,-2,57*!,i,1
O=C(/C=C/c1cn(CC(O)CN2CCCCC2)c2ccccc12)c1ccccc1 (stereo unspecified),2,11,8,-18,+,x
SMILES,HNF4A DNA FP,CSN inh,CRFBP-R2 agonist,CRFBP-R2 block,Rpn11 block,TPT1 inhibitor
Cc1cc(=O)[nH]c(SCC(=O)NC(c2ccccc2)c2ccccc2)n1,3,3,-1,9,i,4
CN1CCN(C2CCCCC2NS(=O)(=O)c2ccccc2)CC1 (stereo unspecified),2,-5,4,-1,i,-1
C/C(=N\NC(=O)c1ccc(NS(=O)(=O)c2cccs2)cc1)c1ccccc1,3,0,-1,58*,i,-1
Cc1ccc(Cn2ccc(NC(=O)c3cc(-c4ccco4)on3)n2)cc1,16,52*,4,5,i,7
CN(Cc1ccccc1)CC(O)COc1ccc(CNCCc2ccncc2)cc1 (stereo unspecified),-3,4,1,12,i,2
C/C(=N/Nc1nc(-c2ccc(Cl)cc2)cs1)c1cccs1,1,5,-1,-11,i,2
CN(C)C(=O)c1ccc(Oc2ccc(C(=O)N(C)C)cc2)cc1,37*,3,-1,4,i,-4
c1cc2c3c(cccc3c1)NC1(CCCCC1)N2,44*,3,-1,23,i,-2
CCOC(=O)C(CCCCOc1ccc([N+](=O)[O-])cc1)C(=O)OCC,4,-4,-4,62*,i,5
CCOC(=O)C1CCN(c2cc3c(cc2NC(=O)c2ccccc2Br)n(C)c(=O)n3C)CC1,0,-1,-5,-3,i,4
O=C(Cc1cccc2ccccc12)NCC(=O)N1CCN(CC(=O)Nc2ccc(F)cc2)CC1,1,0,0,1,i,x
N#Cc1nc(-c2ccco2)oc1NCCc1ccccc1,-4,-3,-2,10,i,-5
O=C(/C=C/c1cccs1)NC(=S)NNC(=O)c1ccccc1O,2,-10,63*,-14,i,-7
CCOC(=O)C(=CNc1ccc2c(c1)c1ccccc1n2CC)C(=O)OCC,36*,1,-2,3,i,-1
CN(CCOc1ccccc1)c1ccc(S(=O)(=O)N2CCCCC2)cn1,-2,2,4,-36,i,-3
CCCn1cc(S(=O)(=O)c2ccc(OC)cc2)c(=O)c2cc(OCC)ccc21,-3,-4,-2,-4,i,-3
Cc1cc(=O)oc2c1ccc1oc(/C(=N/O)c3ccccc3)c(C)c12,-1,-3,-1,118*,i,-2
O=C1NC[C@H](CC2CCCCC2)N(CCC23CC4CC(CC(C4)C2)C3)C1=O,6,66*,x,x,x,x
COc1ccc(N=Cc2c(O)n(-c3cccc(C)n3)c(=O)c3ccccc23)c(OC)c1,41,55,72*,-49,x,21
Cc1cccc2cc(/C=N/NC(=O)c3ccccc3O)c(Cl)nc12,-23,25,55*,9,i,-2
Cc1ccc(C(=O)Nc2ncccc2C)cc1S(=O)(=O)N1CCCCC1,1,-3,-1,-5,i,1
